≈ marks a conversion by molar mass, not a printed value.
What was measured:
Phocaeicola vulgatus = assay: Ratio of antibacterial (Bacteroides vulgatus) activities compared to that of trimethoprim and metronidazole; type: functional
[1] = test system: Bacteroides thetaiotaomicron; assay: Ratio of antibacterial (Bacteroides thetaiotaomicron) activities compared to that of trimethoprim and metronidazole; type: functional
Clostridioides difficile = assay: Ratio of antibacterial (Clostridium difficile) activities compared to that of trimethoprim and metronidazole; type: functional
Clostridium perfringens = assay: Ratio of antibacterial (Clostridium perfringens) activities compared to that of trimethoprim and metronidazole; type: functional
Dihydrofolate reductase [2] = molecular target: T1, Dihydrofolate reductase (Rattus norvegicus, UniProt Q920D2); assay: In vitro inhibition of rat liver dihydrofolate reductase.; conditions: read-out: I50
T1 sequence (Q920D2 whole entry): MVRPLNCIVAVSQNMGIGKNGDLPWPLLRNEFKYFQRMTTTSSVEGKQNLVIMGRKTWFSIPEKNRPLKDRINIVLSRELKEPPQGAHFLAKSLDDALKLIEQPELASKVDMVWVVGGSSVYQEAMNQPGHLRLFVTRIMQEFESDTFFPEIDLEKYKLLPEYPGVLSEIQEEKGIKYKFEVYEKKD

Escherichia coli [3] = assay: Antibacterial (Escherichia coli) activity compared to trimethoprim.; type: functional
In short: (§1)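 Each MIC is divided by the MIC of trimethoprim run alongside. Serial dilutions were normally 0.1, 0.3, 1, 3, 10, etc., and occasionally 1, 5 and 10. For E. coli the value is the average over six strains.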

Fusobacterium nucleatum = assay: Ratio of antibacterial (Fusobacterium nucleatum) activities compared to that of trimethoprim and metronidazole; type: functional
Klebsiella pneumoniae [4] = assay: Antibacterial (Klebsiella pneumoniae CN3632) activity compared to trimethoprim.; type: functional; in short: as §1
[5] = test system: Mycolicibacterium smegmatis; assay: Antibacterial (Mycobacterium smegmatis S3254) activity compared to trimethoprim.; type: functional; in short: as §1
Pasteurella multocida = assay: Antibacterial (Pasteurella multocides ATCC 6587) activity compared to trimethoprim.; type: functional; in short: as §1
Proteus vulgaris [6] = assay: Antibacterial (Proteus vulgaris CN329) activity compared to trimethoprim.; type: functional; in short: as §1
[7] = Antibacterial (Salmonella typhi CN512) activity compared to trimethoprim.; type: functional, salmonella typhosa
Shigella flexneri = assay: Antibacterial (Shigella flexneri CN6007) activity compared to trimethoprim.; type: functional; in short: as §1
Serratia marcescens = assay: Antibacterial (Serratia marcescens CN2398) activity compared to trimethoprim.; type: functional; in short: as §1
Streptococcus pyogenes [8] = assay: Antibacterial ([…] CN10) activity compared to trimethoprim.; type: functional; in short: as §1
Staphylococcus aureus [9] = assay: Antibacterial (Staphylococcus aureus CN491) activity compared to trimethoprim.; type: functional; in short: as §1
Klebsiella aerogenes [10] = assay: Antibacterial (Enterobacter aerogenes 2201/86) activity compared to trimethoprim.; type: functional; in short: as §1
Klebsiella aerogenes [11] = assay: Ratio of antibacterial (Enterobacter aerogenes, 2201/86) activities of compound and trimethoprim; type: functional; in short: as §1
Klebsiella pneumoniae [12] = assay: Ratio of antibacterial (Klebsiella pneumoniae CN3632) activities of compound and trimethoprim; type: functional; in short: as §1
Proteus vulgaris [13] = assay: Ratio of antibacterial (Proteus vulgaris CN329) activities of compound and trimethoprim; type: functional; in short: as §1
Shigella dysenteriae = assay: Ratio of antibacterial (Shigella dysentariae CN513) activities of compound and trimethoprim; type: functional
Staphylococcus aureus [14] = assay: Ratio of antibacterial (Staphylococcus aureus CN491) activities of compound and trimethoprim; type: functional; in short: as §1
Salmonella = assay: Ratio of antibacterial (Salmonella typhi CN512) activities of compound and trimethoprim; type: functional, salmonella typhosa
Escherichia coli [15] = assay: Ratio of antibacterial (Escherichia coli CN314) activities of compound and trimethoprim; type: functional
Dihydrofolate reductase [16] = molecular target: T2, Dihydrofolate reductase (Escherichia coli, UniProt P0ABQ4); assay: In vitro inhibition of dihydrofolate reductase of Escherichia coli; conditions: read-out: I50
T2 sequence (P0ABQ4 whole entry): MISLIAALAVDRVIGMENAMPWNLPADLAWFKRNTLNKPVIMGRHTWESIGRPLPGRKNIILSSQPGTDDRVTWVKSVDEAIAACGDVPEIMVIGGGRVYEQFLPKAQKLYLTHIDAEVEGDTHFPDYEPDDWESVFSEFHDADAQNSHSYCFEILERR
In short: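 The E. coli DHFR assay contained 1 nM enzyme, with the lower limit for I50 arbitrarily set at 2 nM. I50 was estimated from plots of % inhibition of steady-state velocity vs log inhibitor concentration.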

Streptococcus pyogenes [17] = assay: Ratio of antibacterial (Streptococcus pyogenes CN10) activities of compound and trimethoprim

## C=CCc1cc(Cc2cnc(N)nc2N)cc(CCC)c1O
Phocaeicola vulgatus
  MIC: 0.8 µg/mL
[1]
  MIC: 0.8 µg/mL
Clostridioides difficile
  MIC: > 25 µg/mL
Clostridium perfringens
  MIC: > 25 µg/mL
Dihydrofolate reductase [2]
  IC50: 2 µM
Escherichia coli [3]
  MIC: 5 µg/mL (≈ 16.8 µM)
Fusobacterium nucleatum
  MIC: 0.4 µg/mL
Klebsiella pneumoniae [4]
  MIC: 30 µg/mL (≈ 101 µM)
[5]
  MIC: 10 µg/mL (≈ 33.5 µM)
Pasteurella multocida
  MIC: 30 µg/mL (≈ 101 µM)
Proteus vulgaris [6]
  MIC: 30 µg/mL (≈ 101 µM)
[7]
  MIC: 100 µg/mL (≈ 335 µM)
Shigella flexneri
  MIC: 30 µg/mL (≈ 101 µM)
Serratia marcescens
  MIC: 3 µg/mL (≈ 10.1 µM)
Streptococcus pyogenes [8]
  MIC: 1 µg/mL (≈ 3.35 µM)
Staphylococcus aureus [9]
  MIC: 3 µg/mL (≈ 10.1 µM)
Klebsiella aerogenes [10]
  MIC: 30 µg/mL (≈ 101 µM)

## CCCOc1cc(Cc2cnc(N)nc2N)cc(OC)c1OC
Dihydrofolate reductase [2]
  IC50: 94.5 µM
Escherichia coli [3]
  MIC: 6 µg/mL (≈ 18.8 µM)
Klebsiella pneumoniae [4]
  MIC: 10 µg/mL (≈ 31.4 µM)
[5]
  MIC: 3 µg/mL (≈ 9.42 µM)
Pasteurella multocida
  MIC: 3 µg/mL (≈ 9.42 µM)
Proteus vulgaris [6]
  MIC: 3 µg/mL (≈ 9.42 µM)
[7]
  MIC: 10 µg/mL (≈ 31.4 µM)
Shigella flexneri
  MIC: 10 µg/mL (≈ 31.4 µM)
Serratia marcescens
  MIC: 3 µg/mL (≈ 9.42 µM)
Streptococcus pyogenes [8]
  MIC: 0.3 µg/mL (≈ 0.942 µM)
Staphylococcus aureus [9]
  MIC: 0.3 µg/mL (≈ 0.942 µM)
Klebsiella aerogenes [10]
  MIC: 3 µg/mL (≈ 9.42 µM)

## C/C=C/c1cc(Cc2cnc(N)nc2N)cc(/C=C/C)c1OC
Phocaeicola vulgatus
  MIC: 0.8 µg/mL
[1]
  MIC: 0.4 µg/mL
Clostridioides difficile
  MIC: 25 µg/mL
Clostridium perfringens
  MIC: 25 µg/mL
Dihydrofolate reductase [2]
  IC50: 27 µM
Escherichia coli [3]
  MIC: 72 µg/mL (≈ 232 µM)
Fusobacterium nucleatum
  MIC: 1.6 µg/mL
Klebsiella pneumoniae [4]
  MIC: 100 µg/mL (≈ 322 µM)
[5]
  MIC: 2 µg/mL (≈ 6.44 µM)
Pasteurella multocida
  MIC: 100 µg/mL (≈ 322 µM)
Proteus vulgaris [6]
  MIC: > 50 µg/mL
[7]
  MIC: 100 µg/mL (≈ 322 µM)
Shigella flexneri
  MIC: 100 µg/mL (≈ 322 µM)
Serratia marcescens
  MIC: > 5 µg/mL
Streptococcus pyogenes [8]
  MIC: 0.1 µg/mL (≈ 0.322 µM)
Staphylococcus aureus [9]
  MIC: 1 µg/mL (≈ 3.22 µM)
Klebsiella aerogenes [10]
  MIC: 100 µg/mL (≈ 322 µM)

## C=CCc1cc(Cc2cnc(N)nc2N)ccc1O
Clostridioides difficile
  MIC: 25 µg/mL
Clostridium perfringens
  MIC: > 25 µg/mL
Dihydrofolate reductase [2]
  IC50: 94.5 µM
Escherichia coli [3]
  MIC: 16 µg/mL (≈ 62.4 µM)
Fusobacterium nucleatum
  MIC: 0.8 µg/mL
Klebsiella pneumoniae [4]
  MIC: 20 µg/mL (≈ 78 µM)
[5]
  MIC: 5 µg/mL (≈ 19.5 µM)
Pasteurella multocida
  MIC: 10 µg/mL (≈ 39 µM)
Proteus vulgaris [6]
  MIC: 50 µg/mL (≈ 195 µM)
[7]
  MIC: 100 µg/mL (≈ 390 µM)
Shigella flexneri
  MIC: 10 µg/mL (≈ 39 µM)
Serratia marcescens
  MIC: 20 µg/mL (≈ 78 µM)
Streptococcus pyogenes [8]
  MIC: 2 µg/mL (≈ 7.8 µM)
Staphylococcus aureus [9]
  MIC: 10 µg/mL (≈ 39 µM)
Klebsiella aerogenes [10]
  MIC: 10 µg/mL (≈ 39 µM)

## COc1cc(Cc2cnc(N)nc2N)cc(CC(C)O)c1O (centres undefined)
Dihydrofolate reductase [2]
  IC50: 36 µM
Escherichia coli [3]
  MIC: 4 µg/mL (≈ 13.1 µM)
Klebsiella pneumoniae [4]
  MIC: 10 µg/mL (≈ 32.9 µM)
[5]
  MIC: 3 µg/mL (≈ 9.86 µM)
Pasteurella multocida
  MIC: 3 µg/mL (≈ 9.86 µM)
Proteus vulgaris [6]
  MIC: 30 µg/mL (≈ 98.6 µM)
[7]
  MIC: 10 µg/mL (≈ 32.9 µM)
Shigella flexneri
  MIC: 3 µg/mL (≈ 9.86 µM)
Serratia marcescens
  MIC: > 10 µg/mL
Streptococcus pyogenes [8]
  MIC: 3 µg/mL (≈ 9.86 µM)
Staphylococcus aureus [9]
  MIC: 3 µg/mL (≈ 9.86 µM)
Klebsiella aerogenes [10]
  MIC: 3 µg/mL (≈ 9.86 µM)

## CCCc1cc(Cc2cnc(N)nc2N)cc(OC)c1OC
Phocaeicola vulgatus
  MIC: 1.6 µg/mL
[1]
  MIC: 1.6 µg/mL
Clostridioides difficile
  MIC: > 25 µg/mL
Clostridium perfringens
  MIC: > 25 µg/mL
Dihydrofolate reductase [2]
  IC50: 37 µM
Escherichia coli [3]
  MIC: 6 µg/mL (≈ 19.8 µM)
Fusobacterium nucleatum
  MIC: 0.4 µg/mL
Klebsiella pneumoniae [4]
  MIC: 10 µg/mL (≈ 33.1 µM)
[5]
  MIC: 3 µg/mL (≈ 9.92 µM)
Pasteurella multocida
  MIC: 10 µg/mL (≈ 33.1 µM)
Proteus vulgaris [6]
  MIC: 10 µg/mL (≈ 33.1 µM)
[7]
  MIC: 3 µg/mL (≈ 9.92 µM)
Shigella flexneri
  MIC: 10 µg/mL (≈ 33.1 µM)
Serratia marcescens
  MIC: 3 µg/mL (≈ 9.92 µM)
Streptococcus pyogenes [8]
  MIC: 0.1 µg/mL (≈ 0.331 µM)
Staphylococcus aureus [9]
  MIC: 0.1 µg/mL (≈ 0.331 µM)
Klebsiella aerogenes [10]
  MIC: 10 µg/mL (≈ 33.1 µM)

## C=CCOc1ccc(Cc2cnc(N)nc2N)cc1
Dihydrofolate reductase [2]
  IC50: 320 µM
Escherichia coli [3]
  MIC: 72 µg/mL (≈ 281 µM)
Klebsiella pneumoniae [4]
  MIC: 100 µg/mL (≈ 390 µM)
[5]
  MIC: 50 µg/mL (≈ 195 µM)
Pasteurella multocida
  MIC: 100 µg/mL (≈ 390 µM)
Proteus vulgaris [6]
  MIC: > 100 µg/mL
[7]
  MIC: 100 µg/mL (≈ 390 µM)
Shigella flexneri
  MIC: 100 µg/mL (≈ 390 µM)
Serratia marcescens
  MIC: > 20 µg/mL
Streptococcus pyogenes [8]
  MIC: 10 µg/mL (≈ 39 µM)
Staphylococcus aureus [9]
  MIC: 100 µg/mL (≈ 390 µM)
Klebsiella aerogenes [10]
  MIC: 10 µg/mL (≈ 39 µM)

## C=CCc1cc(Cc2cnc(N)nc2N)cc(CC=C)c1O
Phocaeicola vulgatus
  MIC: 0.8 µg/mL
[1]
  MIC: 0.4 µg/mL
Clostridioides difficile
  MIC: > 25 µg/mL
Clostridium perfringens
  MIC: > 25 µg/mL
Dihydrofolate reductase [2]
  IC50: 9.6 µM
Escherichia coli [3]
  MIC: 21 µg/mL (≈ 70.9 µM)
Fusobacterium nucleatum
  MIC: 0.8 µg/mL
Klebsiella pneumoniae [4]
  MIC: 20 µg/mL (≈ 67.5 µM)
[5]
  MIC: 5 µg/mL (≈ 16.9 µM)
Pasteurella multocida
  MIC: 100 µg/mL (≈ 337 µM)
Proteus vulgaris [6]
  MIC: 50 µg/mL (≈ 169 µM)
[7]
  MIC: 10 µg/mL (≈ 33.7 µM)
Shigella flexneri
  MIC: 50 µg/mL (≈ 169 µM)
Serratia marcescens
  MIC: > 10 µg/mL
Streptococcus pyogenes [8]
  MIC: 1 µg/mL (≈ 3.37 µM)
Staphylococcus aureus [9]
  MIC: 1 µg/mL (≈ 3.37 µM)
Klebsiella aerogenes [10]
  MIC: 20 µg/mL (≈ 67.5 µM)

## Cc1cc(Cc2cnc(N)nc2N)cc2c1OC(C)(C)C2
Dihydrofolate reductase [2]
  IC50: 37 µM
Klebsiella aerogenes [11]
  MIC: 30 µg/mL
Klebsiella pneumoniae [12]
  MIC: 10 µg/mL
Proteus vulgaris [13]
  MIC: 10 µg/mL
Shigella dysenteriae
  MIC: 10 µg/mL
Staphylococcus aureus [14]
  MIC: 3 µg/mL
Salmonella
  MIC: 10 µg/mL
Escherichia coli [15]
  MIC: 10 µg/mL
Dihydrofolate reductase [16]
  IC50: 0.055 µM
Streptococcus pyogenes [17]
  MIC: 3 µg/mL

Reference: ChEMBL document CHEMBL1124568, “2,4-Diamino-5-benzylpyrimidines as antibacterial agents. 13. Some alkenyl derivatives with high in vitro activity against anaerobic organisms” (J Med Chem, 1989)
